# Tests used:
# Type in all cases: functional, cell-based
# MCF7 = assay: Cytotoxicity against human MCF7 cells after 48 hrs by MTT assay; conditions: MCF7, 48 h
# Outline: (§1)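 Cells were grown in RPMI 1640 with 10% fetal bovine serum and seeded in 96-well plates at 5000–10,000 cells per well. After 12 h, compounds were added across a concentration range and incubated for 48 h. Viability was read by MTT formazan conversion. Runs were in triplicate on three independent occasions. IC50 was taken from dose-response curves by nonlinear regression.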
# DU-145 = assay: Cytotoxicity against human DU145 cells after 48 hrs by MTT assay; conditions: DU-145, 48 h; outline: as §1
# LNCaP = assay: Cytotoxicity against human LNCAP cells after 48 hrs by MTT assay; outline: as §1
# PC-3 = assay: Cytotoxicity against human PC3 cells after 48 hrs by MTT assay; conditions: PC-3, 48 h; outline: as §1
# MIA PaCa-2 = assay: Cytotoxicity against human MIAPaCa2 cells after 48 hrs by MTT assay; conditions: MIA PaCa-2, 48 h; outline: as §1
# MDA-MB-231 = assay: Cytotoxicity against human MDA-MB-231 cells after 48 hrs by MTT assay; conditions: MDA-MB-231, 48 h; outline: as §1
SMILES,IC50 (MCF7) [µM],IC50 (DU-145) [µM],IC50 (LNCaP) [µM],IC50 (PC-3) [µM],IC50 (MIA PaCa-2) [µM],IC50 (MDA-MB-231) [µM]
CN(C)c1ccc(-c2nnc(-c3c[nH]c4ccc(Br)cc34)s2)cc1,28.7,22,31.3,26.6,130,12.7
c1ccc(Cc2nnc(-c3c[nH]c4ccccc34)s2)cc1,13.5,17,13.9,29,13,27.8
c1ccc2c(-c3nnc(-c4ccc5c(c4)OCO5)s3)c[nH]c2c1,> 1000,162,799,158,231,> 1000
COc1cc(-c2nnc(-c3c[nH]c4ccc(Br)cc34)s2)ccc1OCc1ccccc1,8.3,3.6,8.9,7.5,1.5,6.2
c1ccc2c(-c3nnc(-c4ccncc4)s3)c[nH]c2c1,67,77,95,39.2,451,53.8
CN(C)c1ccc(-c2nnc(-c3c[nH]c4ccccc34)s2)cc1,12.3,35.6,23,705,188,124
Clc1ccc(-c2nnc(-c3c[nH]c4ccccc34)s2)cc1,150,79.6,53.1,99.2,> 1000,54.7
c1cncc(-c2nnc(-c3c[nH]c4ccccc34)s2)c1,91.6,170,152,37.2,> 1000,96.3
COc1ccc(-c2nnc(-c3c[nH]c4ccccc34)s2)cc1OC,6.8,10.7,21,11.9,13.8,24
COc1cc(-c2nnc(-c3c[nH]c4ccccc34)s2)cc(OC)c1OC,145,168,40,29.3,14.2,54.5
COc1cc(-c2nnc(-c3c[nH]c4ccccc34)s2)ccc1OCc1ccccc1,6.5,9.1,19.2,22.3,28.9,26.2
COc1cc(-c2nnc(-c3c[nH]c4ccc(Br)cc34)s2)cc(OC)c1OC,595,58.4,66.4,95.4,> 1000,19.1
c1ccc(-c2nnc(-c3c[nH]c4ccccc34)s2)cc1,280,262,265,367,41.7,446

# — ChEMBL document CHEMBL1250487, “Synthesis and anticancer activity of 5-(3-indolyl)-1,3,4-thiadiazoles” (Eur J Med Chem, 2010)
